# ChEMBL document CHEMBL3774346, “Rational design, synthesis and biological evaluation of 1,3,4-oxadiazole pyrimidine derivatives as novel pyruvate dehydrogenase complex E1 inhibitors” (Bioorg Med Chem, 2016)
# Tested on: Alternaria solani
# Test: Antifungal activity against Alternaria solani at 100 ug/ml
# Type: functional
row,Structure (SMILES),inhibition at 100 µg/mL [%]
1,Cc1ncc(Cn2cc(CSc3nnc(-c4sc(N)nc4C)n3N)nn2)c(N)n1,29
2,Cc1ncc(Cn2cc(CSc3nnc(-c4ccccc4)o3)nn2)c(N)n1,47
3,Cc1ncc(Cn2cc(CSc3nnc(-c4sc(N)nc4C(F)(F)F)o3)nn2)c(N)n1,53
4,Cc1ncc(Cn2cc(CSc3nnc(-c4cccc([N+](=O)[O-])c4)o3)nn2)c(N)n1,48
5,CNc1nc(C(F)(F)F)c(-c2nnc(SCc3cn(Cc4cnc(C)nc4N)nn3)n2N)s1,21
6,Cc1ncc(Cn2cc(CSc3nnc(-c4ccccc4[N+](=O)[O-])o3)nn2)c(N)n1,58

# Molecular target: T1, Pyruvate dehydrogenase E1 component subunit alpha, somatic form, mitochondrial (Sus scrofa) (UniProt P29804)
# T1 sequence (whole entry): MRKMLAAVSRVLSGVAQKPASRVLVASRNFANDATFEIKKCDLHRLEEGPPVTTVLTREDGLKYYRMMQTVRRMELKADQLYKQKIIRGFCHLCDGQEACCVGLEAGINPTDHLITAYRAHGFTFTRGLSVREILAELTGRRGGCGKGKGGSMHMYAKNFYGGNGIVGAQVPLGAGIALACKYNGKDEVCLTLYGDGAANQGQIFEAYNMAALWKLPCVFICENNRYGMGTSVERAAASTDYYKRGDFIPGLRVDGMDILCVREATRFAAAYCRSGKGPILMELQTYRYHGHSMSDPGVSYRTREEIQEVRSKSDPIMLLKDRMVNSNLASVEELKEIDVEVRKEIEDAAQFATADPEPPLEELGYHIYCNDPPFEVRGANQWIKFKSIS
# Test: Inhibition of pig heart PDHc-E1 using sodium pyruvate as substrate at 100 uM after 3 mins by 2,6-DCPIP based microplate reader method
row,inhibition [%],Structure (SMILES)
1,28.3,Cc1ncc(Cn2cc(CSc3nnc(-c4sc(N)nc4C(F)(F)F)o3)nn2)c(N)n1

# Tested on: Escherichia coli
# Test: Inhibition of Escherichia coli PDHc-E1 expressed in Escherichia coli TB1 at 100 uM using sodium pyruvate as substrate after 3 mins by 2,6-DCPIP based microplate reader method
row,inhibition [%],Structure (SMILES)
1,100,Cc1ncc(Cn2cc(CSc3nnc(-c4sc(N)nc4C(F)(F)F)o3)nn2)c(N)n1

# Tested on: Colletotrichum orbiculare
# Test: Antifungal activity against Colletotrichum orbiculare at 100 ug/ml
# Type: functional
row,Structure (SMILES),inhibition at 100 µg/mL [%]
1,Cc1ncc(Cn2cc(CSc3nnc(-c4sc(N)nc4C)n3N)nn2)c(N)n1,26
2,Cc1ncc(Cn2cc(CSc3nnc(-c4ccccc4)o3)nn2)c(N)n1,40
3,Cc1ncc(Cn2cc(CSc3nnc(-c4sc(N)nc4C(F)(F)F)o3)nn2)c(N)n1,25
4,Cc1ncc(Cn2cc(CSc3nnc(-c4cccc([N+](=O)[O-])c4)o3)nn2)c(N)n1,40
5,CNc1nc(C(F)(F)F)c(-c2nnc(SCc3cn(Cc4cnc(C)nc4N)nn3)n2N)s1,28
6,Cc1ncc(Cn2cc(CSc3nnc(-c4ccccc4[N+](=O)[O-])o3)nn2)c(N)n1,48

# Tested on: Rhizoctonia solani
# Test: Antifungal activity against Rhizoctonia solani at 100 ug/ml
# Type: functional
row,Structure (SMILES),inhibition at 100 µg/mL [%]
1,Cc1ncc(Cn2cc(CSc3nnc(-c4sc(N)nc4C)n3N)nn2)c(N)n1,16
2,Cc1ncc(Cn2cc(CSc3nnc(-c4ccccc4)o3)nn2)c(N)n1,30
3,Cc1ncc(Cn2cc(CSc3nnc(-c4sc(N)nc4C(F)(F)F)o3)nn2)c(N)n1,11
4,Cc1ncc(Cn2cc(CSc3nnc(-c4cccc([N+](=O)[O-])c4)o3)nn2)c(N)n1,60
5,CNc1nc(C(F)(F)F)c(-c2nnc(SCc3cn(Cc4cnc(C)nc4N)nn3)n2N)s1,11
6,Cc1ncc(Cn2cc(CSc3nnc(-c4ccccc4[N+](=O)[O-])o3)nn2)c(N)n1,40

# Tested on: Botrytis cinerea
# Test: Antifungal activity against Botrytis cinerea at 100 ug/ml
# Type: functional
row,Structure (SMILES),inhibition at 100 µg/mL [%]
1,Cc1ncc(Cn2cc(CSc3nnc(-c4sc(N)nc4C)n3N)nn2)c(N)n1,16
2,Cc1ncc(Cn2cc(CSc3nnc(-c4ccccc4)o3)nn2)c(N)n1,60
3,Cc1ncc(Cn2cc(CSc3nnc(-c4sc(N)nc4C(F)(F)F)o3)nn2)c(N)n1,60
4,Cc1ncc(Cn2cc(CSc3nnc(-c4cccc([N+](=O)[O-])c4)o3)nn2)c(N)n1,59
5,CNc1nc(C(F)(F)F)c(-c2nnc(SCc3cn(Cc4cnc(C)nc4N)nn3)n2N)s1,8
6,Cc1ncc(Cn2cc(CSc3nnc(-c4ccccc4[N+](=O)[O-])o3)nn2)c(N)n1,54

# Tested on: not listed separately
# Test: Inhibition of Escherichia coli PDHc-E1 expressed in Escherichia coli TB1 using sodium pyruvate as substrate and ThDP after 3 mins by 2,6-DCPIP based microplate reader method
# In short: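 The enzyme (7.1 µM) was preincubated 3 min at 37 °C with varied inhibitor in 50 mM K3PO4 pH 7.2, 2.0 mM pyruvate and 0.8 mM 2,6-DCPIP. ThDP (0–200 µM) started the reaction, read as A600 decrease. IC50 came from a Hill fit of initial rates.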
row,Structure (SMILES),IC50 [µM]
1,Cc1ncc(Cn2cc(CSc3nnc(-c4sc(N)nc4C)n3N)nn2)c(N)n1,7.02
2,Cc1ncc(Cn2cc(CSc3nnc(-c4sc(N)nc4C(F)(F)F)o3)nn2)c(N)n1,3.94
3,CNc1nc(C(F)(F)F)c(-c2nnc(SCc3cn(Cc4cnc(C)nc4N)nn3)n2N)s1,15.7

# Next, values leading:
row,IC50 [µM],Structure (SMILES)
1,7.87,Cc1ncc(Cn2cc(CSc3nnc(-c4ccccc4)o3)nn2)c(N)n1
2,10.4,Cc1ncc(Cn2cc(CSc3nnc(-c4cccc([N+](=O)[O-])c4)o3)nn2)c(N)n1
3,9.84,Cc1ncc(Cn2cc(CSc3nnc(-c4ccccc4[N+](=O)[O-])o3)nn2)c(N)n1

# Tested on: not listed separately
# Test: Antibacterial activity against Synechocystis sp. PCC 6803 at 10 uM
# Type: functional
row,Structure (SMILES),inhibition at 10 µM [%]
1,Cc1ncc(Cn2cc(CSc3nnc(-c4sc(N)nc4C)n3N)nn2)c(N)n1,90
2,Cc1ncc(Cn2cc(CSc3nnc(-c4ccccc4)o3)nn2)c(N)n1,90
3,Cc1ncc(Cn2cc(CSc3nnc(-c4sc(N)nc4C(F)(F)F)o3)nn2)c(N)n1,90
4,Cc1ncc(Cn2cc(CSc3nnc(-c4cccc([N+](=O)[O-])c4)o3)nn2)c(N)n1,90
5,Cc1ncc(Cn2cc(CSc3nnc(-c4ccccc4[N+](=O)[O-])o3)nn2)c(N)n1,90

# Tested on: not listed separately
# Test: Antibacterial activity against Synechocystis sp. PCC 6803
# Type: functional
row,Structure (SMILES),EC50 [µM]
1,Cc1ncc(Cn2cc(CSc3nnc(-c4sc(N)nc4C)n3N)nn2)c(N)n1,2.3
2,Cc1ncc(Cn2cc(CSc3nnc(-c4sc(N)nc4C(F)(F)F)o3)nn2)c(N)n1,1.61
3,CNc1nc(C(F)(F)F)c(-c2nnc(SCc3cn(Cc4cnc(C)nc4N)nn3)n2N)s1,9.86

# Now from value to compound:
row,EC50 [µM],Structure (SMILES)
1,5.15,Cc1ncc(Cn2cc(CSc3nnc(-c4ccccc4)o3)nn2)c(N)n1
2,5.14,Cc1ncc(Cn2cc(CSc3nnc(-c4cccc([N+](=O)[O-])c4)o3)nn2)c(N)n1
3,4.76,Cc1ncc(Cn2cc(CSc3nnc(-c4ccccc4[N+](=O)[O-])o3)nn2)c(N)n1
